# ROMK primary – ROMK potassium channel modulators, primary screen, cell-based, thallium flux, MLSMR library; ATP-sensitive inward rectifier potassium channel 1 (Homo sapiens), P48048; Tet-inducible ROMK, thallium flux fluorescence; actives lie on both sides; B-score at 10 µM; hit rate 2% among 130,000; AID 1918, 2009;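 active = signal ratio slope over the read window, or its plate-corrected B-score, at least 3 SD from the plate mean, either direction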;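 also: B-score of the F/F0 ratio slope over 7 to 12 s after thallium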
# Dynein transport – inhibitors of GR-EGFP nuclear translocation, primary screen, dynein cargo transport inhibitor project, imaging, high-content, 3617.4 mouse cells; test concentration mostly 20 µM; stimulated with dexamethasone, 1 µM; hits give low values; z-score, hits read low; hit rate 0.47% among 220,000; AID 1381, 2008;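 active = plate z-score of nuclear minus cytoplasmic receptor signal below a set negative limit, without overly bright fluorescence or cell loss, cut at about -3.5 in these data, passing the limit was not always enough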;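 also: z-score of nuclear minus cytoplasmic ring GR-EGFP intensity difference per well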
#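 Buffer or medium: tetracycline-free induction medium containing charcoal-stripped FBS / Reagent: dexamethasone agonist, 1.0 µM final, for 30 min / Technique: automated 10x imaging of fixed Hoechst-stained cells / Times: induction 48 h, compound 1 h, agonist 30 min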
# Redox H2O2 prof – compounds producing H2O2 with reducing agent – biochemical, NIH compound library profiling, artefact control for MLSCN library redox annotation, primary screen | DTT-dependent redox cycling H2O2, phenol red/HRP absorbance; 100% = 100 µM peroxide control, 0% = buffer | activation, % at 10 µM | hit rate 0.03% among 200,000 | AID 878, 2007;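 active = activation of at least 50% relative to the plate's high and low controls in the primary single-dose screen; inactive = activation below 50%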;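 also: compound incubated with DTT at 0.8 mM final as the reducing agent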
# Autophagy mod – autophagy modulators in MEF cells, primary screen, imaging, high-content, MEF GFP-LC3; MEF GFP-LC3 puncta imaging; test concentration mostly 10 µM; calls only at 10 µM (by protocol); hit rate 0.98% among 190,000;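 active = percentage of spot-positive cells more than 3 SD above its plate mean, without a fluorescence outlier flag or 80% toxicity; inconclusive = no clear call, values can overlap the other calls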;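 also: spot-positive cell cutoff set from DMSO-treated cells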
# Cl transport mod – KCC2 cotransporter modulators, thallium flux, primary screen, cell-based, HEK293 KCC2, FluoZin-2 fluorescence, MLSMR. Solute carrier family 12 member 5 (Homo sapiens), Q9H2X9. KCC2 cells, thallium flux FluoZin-2 fluorescence. B-score of Tl+ flux slope (higher = more flux/activation; lower = inhibition) at 10 µM. hit rate 2.2% among 190,000;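 active = thallium flux slope and its plate-corrected score both differing from the plate sample mean at a set confidence after two filtering rounds, in either direction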;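 also: slope of fluorescence scaled to starting intensity during 10 to 20 s after thallium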
# Target sequence (Q9H2X9 whole entry, looked up): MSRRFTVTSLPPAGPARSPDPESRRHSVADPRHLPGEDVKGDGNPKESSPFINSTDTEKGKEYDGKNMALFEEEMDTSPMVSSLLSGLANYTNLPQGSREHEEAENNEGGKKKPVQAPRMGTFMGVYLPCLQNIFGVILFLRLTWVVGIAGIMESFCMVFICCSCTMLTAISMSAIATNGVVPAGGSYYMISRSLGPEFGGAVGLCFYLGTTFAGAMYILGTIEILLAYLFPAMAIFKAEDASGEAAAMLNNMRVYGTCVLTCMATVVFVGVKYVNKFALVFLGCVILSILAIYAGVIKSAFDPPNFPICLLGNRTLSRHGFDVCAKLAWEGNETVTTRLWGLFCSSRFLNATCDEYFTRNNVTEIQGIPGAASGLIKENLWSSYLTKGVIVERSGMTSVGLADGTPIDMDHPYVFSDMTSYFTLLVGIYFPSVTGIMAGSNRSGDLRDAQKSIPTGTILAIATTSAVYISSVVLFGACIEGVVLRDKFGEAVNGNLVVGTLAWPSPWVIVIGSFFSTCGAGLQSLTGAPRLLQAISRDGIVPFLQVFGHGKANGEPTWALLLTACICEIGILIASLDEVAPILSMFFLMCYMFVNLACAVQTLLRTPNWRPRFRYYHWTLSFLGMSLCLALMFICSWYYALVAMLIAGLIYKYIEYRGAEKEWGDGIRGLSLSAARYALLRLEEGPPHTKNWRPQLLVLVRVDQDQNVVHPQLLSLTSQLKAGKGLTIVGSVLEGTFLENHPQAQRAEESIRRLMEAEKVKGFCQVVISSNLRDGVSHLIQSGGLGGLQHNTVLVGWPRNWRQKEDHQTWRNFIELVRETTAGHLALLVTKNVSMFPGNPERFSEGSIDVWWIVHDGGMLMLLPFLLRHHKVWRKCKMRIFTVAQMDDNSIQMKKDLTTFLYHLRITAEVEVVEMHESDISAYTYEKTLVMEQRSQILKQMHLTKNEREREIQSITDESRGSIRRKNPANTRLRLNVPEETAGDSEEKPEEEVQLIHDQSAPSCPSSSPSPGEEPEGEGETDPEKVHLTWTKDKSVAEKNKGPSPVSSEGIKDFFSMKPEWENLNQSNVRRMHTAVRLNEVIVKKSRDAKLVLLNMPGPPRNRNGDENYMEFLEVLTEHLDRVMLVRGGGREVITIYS
# KCC2 sec1 – KCC2 modulators in sodium-free buffer, confirmation, cell-based, HEK293 KCC2, thallium flux, secondary assay; FluoZin2 fluorescence; hits give high values; shares compounds with Cl transport mod; hit rate 15% among 3,700; normalised thallium flux (F/F0 slope) at 10 µM;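 active = thallium flux slope above the same plate's solvent-only control mean plus 3 SD; inconclusive = the two replicate wells disagree; inactive = no significant difference from solvent-only control wells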
# KCC2 bumet counter – thallium flux persisting under bumetanide in KCC2 cells, confirmation, counter-screen for KCC2 modulator project, cell-based, HEK293 KCC2, FluoZin2, secondary assay 3. HEK293-KCC2 + bumetanide/ouabain; hits give high values. shares compounds with Cl transport mod. normalized thallium flux at 10 µM. hit rate 49% among 3,700. AID 1714, 2009;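 active = thallium entry rate above the same plate's blocked-transporter control wells by more than 3 SD; inconclusive = the two repeat wells disagree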;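 also: raw slope of fluorescence over initial fluorescence between 10 and 20 s after thallium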
# KCC2 secondary2 – KCC2 modulators without ouabain present, confirmation, cell-based, HEK293 KCC2, thallium flux, FluoZin2, secondary assay 2. shares compounds with Cl transport mod. thallium flux FluoZin2 fluorescence; actives lie on both sides; F/F0 rise rate, 10–20 s post-thallium. normalized thallium flux at 10 µM. hit rate 23% among 3,700. AID 1715, 2009;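 active = thallium flux slope more than 3 SD above or below the plate's solvent-only control mean, mostly below; inconclusive = the two repeat wells disagreed; inactive = no significant shift from solvent-only controls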;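 also: raw slope with 0.1% DMSO as baseline and bumetanide as block control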
# HEK counter1 – thallium flux modulation in parental HEK cells, confirmation, counter-screen for KCC2 modulator project, cell-based, counterscreen 1. shares compounds with Cl transport mod. HEK293 parental cells, thallium flux FluoZin2, ouabain; baseline-ratio fluorescence slope, 10–20 s after thallium. thallium flux rate (normalised fluorescence) at 10 µM. hit rate 46% among 3,700. AID 1716, 2009;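 active = thallium flux rate significantly above the same plate's solvent-only control wells, beyond their mean plus 3 SD; inconclusive = the two replicate wells gave conflicting results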
# KCC2 ouabain – KCC2 inhibitors and activators, ouabain retest, confirmation, HEK-KCC2 cells | shares compounds with Cl transport mod | HEK293-KCC2, thallium flux FluoZin2 fluorescence; bidirectional: low = inhibitor, high = activator | raw Tl+ flux slope (below DMSO = inhibition, above = activation) at 10 µM | hit rate 48% among 3,700;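 active = thallium flux slope beyond 3 SD from same-plate DMSO control mean in most replicates, usually higher, sometimes lower; inconclusive = repeat tests gave conflicting results; inactive = no significant difference from controls in most replicates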;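 also: slope of initial-normalized fluorescence between seconds 10 and 20 after thallium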
# HEK293 Tl flux2 – native HEK Tl+ uptake effects, second counter-screen – HEK cells, counterscreen 2, counter-screen for KCC2 modulator project, confirmation | shares compounds with Cl transport mod | HEK293 parental, thallium flux FluoZin-2 fluorescence slope | thallium flux slope at 10 µM | hit rate 33% among 3,700;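 active = thallium flux slope above the same plate's solvent-control mean plus 3 SD in both duplicate wells; inconclusive = duplicate wells that disagreed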;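 also: run without ouabain in cells lacking the KCC2 cotransporter; slope of fluorescence scaled to its starting value between 10 and 20 s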
# The depositor's hits bear a star; i = inactive; ? = inconclusive; / = not tested or not shown; + = active, no number. This is a sample that favours compounds with a hit; in the whole collection about 4.1% have one here.
SMILES,ROMK primary,Dynein transport,Redox H2O2 prof,Autophagy mod,Cl transport mod,KCC2 sec1,KCC2 bumet counter,KCC2 secondary2,HEK counter1,KCC2 ouabain,HEK293 Tl flux2
Cc1cc(C)cc(C(=O)NC(=S)Nc2ccc3c(c2)OCCO3)c1,/,1.3,0,i,1,/,/,/,/,/,/
Cc1cc(C)n(-c2ccc(C(=O)N3CC(C)OC(C)C3)cc2)n1 (stereo unspecified),-0.057,0.15,0,i,/,/,/,/,/,/,/
O=C(O)CCCN(Cc1cccc(Br)c1)S(=O)(=O)c1ccc(Br)cc1,-0.81,1.3,-2,i,-5.5*,0.0084,0.0062,0.029*,0.0037,0.012*,0.011
Cc1nc(=S)c2c([nH]1)-c1ccccc1CC21CCCCC1,/,-0.69,/,/,77*,0.02*,0.1*,0.03,0.04*,0.068*,0.011*
O=C1C2C3C=CC(CC3)C2C(=O)N1/N=C/c1ccccc1O (stereo unspecified),0.48,-0.67,1,i,-0.19,/,/,/,/,/,/
CCN(CC)c1ccc(NS(=O)(=O)c2ccc(OC)cc2)cc1,-0.17,0.14,0,i,-0.69,/,/,/,/,/,/
Cc1ccccc1Nc1nc(=O)c2cc([N+](=O)[O-])ccc2s1,/,-0.39,1,i,4.2*,0.0057,0.02*,0.036,0.016*,0.031*,0.016*
S=c1[nH]nc(C2CCCCC2)n1/N=C/c1cccs1,/,1.2,2,i,6.1*,0.013*,0.065*,0.033,0.023*,?,?
CCCCCCCCC(=O)NNC(=O)c1c(O)c2ccccc2n(CCC)c1=O,-0.2,-0.28,0,i,6.3*,0.007,0.012*,0.032,0.015*,0.023,?
CCOc1ccc(C(=O)N/N=C/c2c(C)[nH]c(=O)[nH]c2=O)cc1,0.33,-0.97,/,/,-0.37,/,/,/,/,/,/
COc1cccc(/C=C(/C#N)c2ccc(F)cc2)c1OCc1cccc(C(=O)O)c1,0.099,0.13,1,i,-2,/,/,/,/,/,/
O=C(NNC(=O)c1cc2ccccc2o1)c1ccc(Cl)cc1,/,0.33,/,/,8.7*,0.01,0.024*,0.033,0.011*,?,0.012*
Cc1cc(C(=O)NNC(=O)c2ccc(Cl)cc2)no1,0.059,-1.3,/,/,5.9*,0.011,0.016*,0.037,0.013*,0.027,0.012*
O=C(COC(=O)c1ccc2c(c1)S(=O)(=O)N=C1CCCCCN12)NCc1cccs1,/,1.3,/,/,-2.3,/,/,/,/,/,/
O=C(CN1C(=O)C2CCCCC2C1=O)Nc1nc(-c2ccccn2)cs1 (stereo unspecified),-1.2,1.2,0,i,/,0.0062,0.007*,0.032,0.0075,0.02,0.011
CSCCC(NC(=O)c1ccc([N+](=O)[O-])cc1Cl)C(=O)OCC(=O)NCCCc1ccccc1 (stereo unspecified),-0.45,-0.25,0,i,-4.3*,0.0056,?,0.026*,0.0071,?,0.01
O=C(N/C(=C/c1ccc(Br)cc1)C(=O)N1CCCC1=O)c1ccco1,0.46,-1.2,0,i,0.36,/,/,/,/,/,/
O=C(Oc1c(-c2ccccc2)oc2ccccc2c1=O)c1ccccc1,0.039,0.41,-4,i,/,0.014*,0.068*,0.036,?,0.055*,?
Cc1c(/C=N/NC(=O)c2cccs2)c2ccccc2n1Cc1ccccc1Cl,/,0.21,/,/,0.69,/,/,/,/,/,/
Cc1ccc(-c2csc3nc(SCC(N)=O)n(Cc4ccccc4)c(=O)c23)cc1,0.0039,2.4,0,i,6.7*,0.011,0.021*,0.033,0.028*,0.026*,0.012
CN(C)c1ncc(S(=O)(=O)c2ccccc2)c(-c2ccc(Cl)cc2Cl)n1,/,-0.16,-14,i,-5.7*,0.0059,0.0042,0.027,0.007,0.018,0.0091
Cc1cc2nccc(-c3ccc(Cl)c([N+](=O)[O-])c3)n2n1,-0.97,2.2,0,i,-0.016,/,/,/,/,/,/
N#Cc1c2n(c3c(=O)n(Cc4ccc(Cl)cc4)cnc13)CCCCC2,0.21,-0.23,-2,i,/,0.0052,0.0044,0.023*,?,0.014*,0.01
CCCn1nnc(NC(=S)NC(=O)c2ccc(-c3ccc(Br)cc3)o2)n1,/,-0.45,/,/,19*,?,0.015*,0.028,0.015*,0.057*,0.011
Cc1cc(=S)[nH]c2ccccc12,-0.012,-0.078,-1,i,5.8*,0.0084,0.015*,0.029,0.015*,?,0.015*
COC(=O)c1ccc(Cn2c(O)c(N=NC(N)=S)c3ccccc32)o1,1.1,-0.95,/,/,7.1*,?,0.03*,0.035,0.016*,0.027,?
O=C(C1=C[C@H](c2ccccc2)C[C@H](OCc2ccc(CO)cc2)O1)N1CCCCCCC1,/,-1.4,0,i,-0.49,/,/,/,/,/,/
COc1cc(/C=N/NC(=O)C2C3CCCCC32C)cc(Br)c1O (stereo unspecified),/,0.33,-1,i,0.79,/,/,/,/,/,/
O=C(C/C=N\OCc1ccc([N+](=O)[O-])cc1)Nc1ccc(Br)cc1,-1.7,1.4,-1,i,0.067,/,/,/,/,/,/
CC1CCCCC1NC(=O)CCCn1c(=S)[nH]c2ccccc2c1=O (stereo unspecified),0.57,1.1,0,i,0.47,/,/,/,/,/,/

# Compound activity: PubChem BioAssay, several laboratories
